≈ marks a conversion by molar mass, not a printed value.
Assays:
Escherichia coli [1] = test: Antibacterial activity against Escherichia coli ATCC 35210 at […] degC measured after 24 hr by microdilution method; format: functional; conditions: ATCC 35210, 24 h
In short: (§1)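 Bacteria suspended in sterile saline at 1.0×10⁵ CFU/ml and added at 1.0×10⁴ CFU per well to LB broth with compound (1 mg/ml) in 96-well plates. Incubated 24 h at […] °C. MIC was the lowest concentration without visible growth under a binocular microscope. OD 655 nm was read against a blank and a positive control.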

Aspergillus fumigatus = test: Antifungal activity against plant isolate Aspergillus fumigatus at 28 degC measured after 72 hr by microdilution method; format: functional
In short: (§2)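 Fungi were kept on malt agar at 4 °C. Spores were washed off with sterile 0.85% saline containing 0.1% Tween 80 and adjusted to about 1.0×10⁵ per well. Compounds were dissolved in DMSO (1 mg/ml stock) and serially diluted in malt broth with inoculum in 96-well plates, 72 h at 28 °C, for MIC. MFC came from subculture into fresh broth for a further 72 h at 28 °C.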

Bacillus cereus [2] = test: Antibacterial activity against clinical isolate Bacillus cereus at […] degC measured after 72 hr by microdilution method; format: functional
In short: (§3)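 Bactericidal endpoint: after the 24 h broth microdilution (1.0×10⁴ CFU per well, LB broth, […] °C), wells were serially subcultured into plates of fresh broth and incubated a further 72 h. MBC was the lowest concentration with no visible growth, taken as 99.5% killing of the original inoculum.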

Bacillus cereus [3] = test: Antibacterial activity against clinical isolate Bacillus cereus at […] degC measured after 24 hr by microdilution method; format: functional; in short: as §1
Escherichia coli [4] = test: Antibacterial activity against Escherichia coli ATCC 35210 at […] degC measured after 72 hr by microdilution method; format: functional; conditions: ATCC 35210, 72 h; in short: as §3
Staphylococcus aureus [5] = test: Antibacterial activity against Staphylococcus aureus ATCC 6538 at […] degC measured after 24 hr by microdilution method; format: functional; conditions: ATCC 6538, 24 h; in short: as §1
Pseudomonas aeruginosa [6] = test: Antibacterial activity against Pseudomonas aeruginosa ATCC 27853 at […] degC measured after 72 hr by microdilution method; format: functional; conditions: ATCC 27853, 72 h; in short: as §3
Aspergillus versicolor = test: Antifungal activity against Aspergillus versicolor ATCC 11730 at 28 degC measured after 72 hr by microdilution method; format: functional; conditions: ATCC 11730, 72 h; in short: as §2
Talaromyces funiculosus = test: Antifungal activity against Talaromyces funiculosus ATCC 36839 at 28 degC measured after 72 hr by microdilution method; format: functional; conditions: ATCC 36839, 72 h; in short: as §2
Micrococcus flavus [7] = test: Antibacterial activity against Micrococcus flavus ATCC 10240 at […] degC measured after 24 hr by microdilution method; format: functional; conditions: ATCC 10240, 24 h; in short: as §1
Pseudomonas aeruginosa [8] = test: Antibacterial activity against Pseudomonas aeruginosa ATCC 27853 at […] degC measured after 24 hr by microdilution method; format: functional; conditions: ATCC 27853, 24 h; in short: as §1
Salmonella typhimurium [9] = test: Antibacterial activity against Salmonella enterica subsp. enterica serovar TyphimuriumATCC 13311 at […] degC measured after 72 hr by microdilution method; format: functional, Salmonella enterica subsp. enterica serovar Typhimurium; conditions: ATCC 13311, 72 h; in short: as §3
Penicillium ochrochloron = test: Antifungal activity against Penicillium ochrochloron ATCC 9112 at 28 degC measured after 72 hr by microdilution method; format: functional; conditions: ATCC 9112, 72 h; in short: as §2
Trichoderma viride = test: Antifungal activity against Hypocrea rufa IAM 5061 at 28 degC measured after 72 hr by microdilution method; format: functional; conditions: IAM 5061, 72 h; in short: as §2
Aspergillus niger = test: Antifungal activity against Aspergillus niger ATCC 6275 at 28 degC measured after 72 hr by microdilution method; format: functional; conditions: ATCC 6275, 72 h; in short: as §2
Listeria monocytogenes [10] = test: Antibacterial activity against Listeria monocytogenes NCTC 7973 at […] degC measured after 72 hr by microdilution method; format: functional; conditions: NCTC 7973, 72 h; in short: as §3
Micrococcus flavus [11] = test: Antibacterial activity against Micrococcus flavus ATCC 10240 at […] degC measured after 72 hr by microdilution method; format: functional; conditions: ATCC 10240, 72 h; in short: as §3
Proteus mirabilis [12] = test: Antibacterial activity against Proteus mirabilis at […] degC measured after 72 hr by microdilution method; format: functional; in short: as §3
Salmonella typhimurium [13] = test: Antibacterial activity against Salmonella enterica subsp. enterica serovar Typhimurium ATCC 13311 at […] degC measured after 24 hr by microdilution method; format: functional; conditions: ATCC 13311, 24 h; in short: as §1
Staphylococcus aureus [14] = test: Antibacterial activity against Staphylococcus aureus ATCC 6538 at […] degC measured after 72 hr by microdilution method; format: functional; conditions: ATCC 6538, 72 h; in short: as §3
Listeria monocytogenes [15] = test: Antibacterial activity against Listeria monocytogenes NCTC 7973 at […] degC measured after 24 hr by microdilution method; format: functional; conditions: NCTC 7973, 24 h; in short: as §1
Proteus mirabilis [16] = test: Antibacterial activity against Proteus mirabilis at […] degC measured after 24 hr by microdilution method; format: functional; in short: as §1
Aspergillus flavus = test: Antifungal activity against Aspergillus flavus ATCC 9643 at 28 degC measured after 72 hr by microdilution method; format: functional; conditions: ATCC 9643, 72 h; in short: as §2
Fulvia fulva = test: Antifungal activity against Passalora fulva TK5318 at 28 degC measured after 72 hr by microdilution method; format: functional; conditions: TK5318, 72 h; in short: as §2

SMILES	MIC (Escherichia coli [1]) [µM]	MFC (Aspergillus fumigatus) [µM]	MIC (Aspergillus fumigatus) [µM]	MBC (Bacillus cereus [2]) [µM]	MIC (Bacillus cereus [3]) [µM]	MBC (Escherichia coli [4]) [µM]	MIC (Staphylococcus aureus [5]) [µM]	MBC (Pseudomonas aeruginosa [6]) [µM]	MFC (Aspergillus versicolor) [µM]	MIC (Aspergillus versicolor) [µM]	MFC (Talaromyces funiculosus) [µM]	MIC (Talaromyces funiculosus) [µM]	MIC (Micrococcus flavus [7]) [µM]	MIC (Pseudomonas aeruginosa [8]) [µM]	MBC (Salmonella typhimurium [9]) [µM]	MFC (Penicillium ochrochloron) [µM]	MIC (Penicillium ochrochloron) [µM]	MFC (Trichoderma viride) [µM]	MIC (Trichoderma viride) [µM]	MFC (Aspergillus niger) [µM]	further results
COc1cc(Cc2nnc(Nc3ccccc3)s2)c(S(=O)(=O)N(C)C)cc1OC	46 (≈ 20 µg/mL)	46 (≈ 20 µg/mL)	11.5 (≈ 5 µg/mL)	46 (≈ 20 µg/mL)	23 (≈ 9.99 µg/mL)	46 (≈ 20 µg/mL)	46 (≈ 20 µg/mL)	46 (≈ 20 µg/mL)	23 (≈ 9.99 µg/mL)	11.5 (≈ 5 µg/mL)	23 (≈ 9.99 µg/mL)	11.5 (≈ 5 µg/mL)	11.5 (≈ 5 µg/mL)	46 (≈ 20 µg/mL)	92 (≈ 40 µg/mL)	46 (≈ 20 µg/mL)	23 (≈ 9.99 µg/mL)	23 (≈ 9.99 µg/mL)	11.5 (≈ 5 µg/mL)	46 (≈ 20 µg/mL)	MIC (Aspergillus niger): 23 µM (≈ 9.99 µg/mL); MBC (Listeria monocytogenes [10]): 92 µM (≈ 40 µg/mL); MBC (Micrococcus flavus [11]): 17.5 µM (≈ 7.6 µg/mL); MBC (Proteus mirabilis [12]): 46 µM (≈ 20 µg/mL); MIC (Salmonella typhimurium [13]): 46 µM (≈ 20 µg/mL); MBC (Staphylococcus aureus [14]): 92 µM (≈ 40 µg/mL); MIC (Listeria monocytogenes [15]): 46 µM (≈ 20 µg/mL); MIC (Proteus mirabilis [16]): 46 µM (≈ 20 µg/mL); MFC (Aspergillus flavus): 46 µM (≈ 20 µg/mL); MIC (Aspergillus flavus): 23 µM (≈ 9.99 µg/mL); MFC (Fulvia fulva): 23 µM (≈ 9.99 µg/mL); MIC (Fulvia fulva): 11.5 µM (≈ 5 µg/mL)
COc1cc(Cc2nnc(Nc3ccc(Cl)cc3)s2)c(S(=O)(=O)N(C)C)cc1OC	42.6 (≈ 20 µg/mL)	42.6 (≈ 20 µg/mL)	10.7 (≈ 5.02 µg/mL)	21.3 (≈ 9.99 µg/mL)	10.7 (≈ 5.02 µg/mL)	85.2 (≈ 40 µg/mL)	21.3 (≈ 9.99 µg/mL)	85.2 (≈ 40 µg/mL)	42.6 (≈ 20 µg/mL)	10.7 (≈ 5.02 µg/mL)	21.3 (≈ 9.99 µg/mL)	10.7 (≈ 5.02 µg/mL)	21.3 (≈ 9.99 µg/mL)	42.6 (≈ 20 µg/mL)	42.6 (≈ 20 µg/mL)	42.6 (≈ 20 µg/mL)	21.3 (≈ 9.99 µg/mL)	21.3 (≈ 9.99 µg/mL)	10.7 (≈ 5.02 µg/mL)	42.6 (≈ 20 µg/mL)	MIC (Aspergillus niger): 10.7 µM (≈ 5.02 µg/mL); MBC (Listeria monocytogenes [10]): 85.2 µM (≈ 40 µg/mL); MBC (Micrococcus flavus [11]): 42.6 µM (≈ 20 µg/mL); MBC (Proteus mirabilis [12]): 42.6 µM (≈ 20 µg/mL); MIC (Salmonella typhimurium [13]): 21.3 µM (≈ 9.99 µg/mL); MBC (Staphylococcus aureus [14]): 42.6 µM (≈ 20 µg/mL); MIC (Listeria monocytogenes [15]): 85.2 µM (≈ 40 µg/mL); MIC (Proteus mirabilis [16]): 21.3 µM (≈ 9.99 µg/mL); MFC (Aspergillus flavus): 42.6 µM (≈ 20 µg/mL); MIC (Aspergillus flavus): 10.7 µM (≈ 5.02 µg/mL); MFC (Fulvia fulva): 85.2 µM (≈ 40 µg/mL); MIC (Fulvia fulva): 21.3 µM (≈ 9.99 µg/mL)
COc1cc(Cc2nnc(Nc3ccc([N+](=O)[O-])cc3)s2)c(S(=O)(=O)N(C)C)cc1OC	20.9 (≈ 10 µg/mL)	41.8 (≈ 20 µg/mL)	20.9 (≈ 10 µg/mL)	20.9 (≈ 10 µg/mL)	10.5 (≈ 5.04 µg/mL)	83.6 (≈ 40.1 µg/mL)	41.8 (≈ 20 µg/mL)	41.8 (≈ 20 µg/mL)	41.8 (≈ 20 µg/mL)	20.9 (≈ 10 µg/mL)	20.9 (≈ 10 µg/mL)	10.5 (≈ 5.04 µg/mL)	20.9 (≈ 10 µg/mL)	15.7 (≈ 7.53 µg/mL)	20.9 (≈ 10 µg/mL)	41.8 (≈ 20 µg/mL)	10.9 (≈ 5.23 µg/mL)	20.9 (≈ 10 µg/mL)	10.5 (≈ 5.04 µg/mL)	41.8 (≈ 20 µg/mL)	MIC (Aspergillus niger): 20.9 µM (≈ 10 µg/mL); MBC (Listeria monocytogenes [10]): 83.6 µM (≈ 40.1 µg/mL); MBC (Micrococcus flavus [11]): 83.6 µM (≈ 40.1 µg/mL); MBC (Proteus mirabilis [12]): 83.6 µM (≈ 40.1 µg/mL); MIC (Salmonella typhimurium [13]): 10.5 µM (≈ 5.04 µg/mL); MBC (Staphylococcus aureus [14]): 83.6 µM (≈ 40.1 µg/mL); MIC (Listeria monocytogenes [15]): 41.8 µM (≈ 20 µg/mL); MIC (Proteus mirabilis [16]): 41.8 µM (≈ 20 µg/mL); MFC (Aspergillus flavus): 41.8 µM (≈ 20 µg/mL); MIC (Aspergillus flavus): 20.9 µM (≈ 10 µg/mL); MFC (Fulvia fulva): 20.9 µM (≈ 10 µg/mL); MIC (Fulvia fulva): 10.5 µM (≈ 5.04 µg/mL)
COc1cc(Cc2nnc(Nc3ccc(C(F)(F)F)cc3)s2)c(S(=O)(=O)N(C)C)cc1OC	39.8 (≈ 20 µg/mL)	39.8 (≈ 20 µg/mL)	19.9 (≈ 10 µg/mL)	19.9 (≈ 10 µg/mL)	9.9 (≈ 4.98 µg/mL)	79.6 (≈ 40 µg/mL)	19.9 (≈ 10 µg/mL)	39.8 (≈ 20 µg/mL)	39.8 (≈ 20 µg/mL)	9.9 (≈ 4.98 µg/mL)	19.9 (≈ 10 µg/mL)	9.9 (≈ 4.98 µg/mL)	9.9 (≈ 4.98 µg/mL)	19.9 (≈ 10 µg/mL)	19.9 (≈ 10 µg/mL)	39.8 (≈ 20 µg/mL)	9.9 (≈ 4.98 µg/mL)	19.9 (≈ 10 µg/mL)	9.9 (≈ 4.98 µg/mL)	39.8 (≈ 20 µg/mL)	MIC (Aspergillus niger): 19.9 µM (≈ 10 µg/mL); MBC (Listeria monocytogenes [10]): 79.6 µM (≈ 40 µg/mL); MBC (Micrococcus flavus [11]): 19.9 µM (≈ 10 µg/mL); MBC (Proteus mirabilis [12]): 79.6 µM (≈ 40 µg/mL); MIC (Salmonella typhimurium [13]): 9.9 µM (≈ 4.98 µg/mL); MBC (Staphylococcus aureus [14]): 39.8 µM (≈ 20 µg/mL); MIC (Listeria monocytogenes [15]): 39.8 µM (≈ 20 µg/mL); MIC (Proteus mirabilis [16]): 19.9 µM (≈ 10 µg/mL); MFC (Aspergillus flavus): 39.8 µM (≈ 20 µg/mL); MIC (Aspergillus flavus): 19.9 µM (≈ 10 µg/mL); MFC (Fulvia fulva): 19.9 µM (≈ 10 µg/mL); MIC (Fulvia fulva): 9.9 µM (≈ 4.98 µg/mL)

From ChEMBL document CHEMBL3045677, “Sulfonamide-1,2,4-thiadiazole derivatives as antifungal and antibacterial agents: synthesis, biological evaluation, lipophilicity, and conformational studies” (2010)
